Assays:
Rattus norvegicus [1] = species: Rattus norvegicus; test: Ability to block apomorphine-induced stereotypy in rats.; type: functional
Method in brief: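 Male Wistar rats (150–250 g), 6–10 per dose group, given distilled water or test drug ip; apomorphine 1.5 mg/kg sc 50 min later. Rats were placed singly in cages and scored 10 min afterwards for continuous stereotyped licking or sniffing. Inhibition was the number of animals protected versus controls. ED50 was obtained by probit analysis.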

Mus musculus = species: Mus musculus; test: Ability to inhibit apomorphine-induced climbing behavior in mice.; type: functional
Method in brief: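 Male CD-1 mice (18–30 g) were adapted for 1 h in wire-mesh cages, 8 per dose group. Distilled water or drug was given ip 30 or 60 min before apomorphine 1.5 mg/kg sc.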

Rattus norvegicus [2] = test: Induction of catalepsy in rats was determined after 2 hr of intraperitoneal administration of the compound; type: functional; details: ip
Method in brief: (§1)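 Male Wistar rats (150–250 g), 6–10 per dose group, dosed ip with distilled water or drug. Each hour for 6 h, forepaws were placed on an elevated wooden bar; remaining there 60 s counted as cataleptic.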

Rattus norvegicus [3] = test: Pole climb avoiding activity in rats was determined after 1 hr of intraperitoneal administration of the compound; type: functional; details: ip
Method in brief: (§2)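 Male Long Evans rats trained to 80% avoidance in a discrete-trial signaled pole-climb paradigm: 25 trials per 50 min session, maximum 26 s of shock per trial. Distilled water or drug was given ip, 6 per dose group, at a 60 min pretreatment. Avoidance responses and escape failures were compared with water controls. ED50 by linear regression.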

Rattus norvegicus [4] = test: Social interaction of rats was determined after 1 hr of intraperitoneal administration at […]; type: functional
Rattus norvegicus [5] = test: Intracranial self stimulation in rat was determined after 1 hr of intraperitoneal administration of the compound; type: functional; details: ip
Method in brief: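 Male Wistar rats (300–400 g) with chronic electrodes in the medial forebrain bundle at the preoptic level, trained after 2 weeks of recovery to lever-press for biphasic square-wave pulse trains. Once baseline responding was stable, drug was given (3–6 per dose group) and compared with nondrug controls. ED50 was calculated by linear regression on percent change from control.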

Rattus norvegicus [6] = test: Side effect liability of compound at intraperitoneal dose of 0.5 mg/kg on 6.2 (A9 units)dopamine neurons in the nigrostriatal in rat; type: functional
Rattus norvegicus [7] = test: Antipsychotic efficacy of compound at intraperitoneal dose of 0.5 mg/kg on 6.8 (A10 units) dopamine neurons in the mesolimbic region of rat; type: functional
Rattus norvegicus [8] = test: Pole climb escape failures of rats was determined after 1 hr of intraperitoneal administration of the compound; type: functional; details: ip; method in brief: as §2
Rattus norvegicus [9] = test: Antagonistic activity administered intraperitoneally on head twitches induced by 5- HTP; type: functional; details: ip
Method in brief: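 Male Wistar rats (180–280 g), groups of eight. L-5-HTP given ip (240 mg/10 mL distilled water with Tween 80); compounds given ip 30 min after 5-HTP. At 60 min post-5-HTP, head twitches were counted for 10 min per rat under white noise, then expressed as percent change from vehicle. Dose–response used 3–4 dose groups; ED50 by linear regression.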

Rattus norvegicus [10] = test: Induction of catalepsy in rats was determined after 1 hr of intraperitoneal administration at 80 mg/kg; type: functional
Method in brief: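 Male Wistar rats (150–250 g, 6–10/dose group) were dosed ip with compound or distilled water. Every hour for 6 h after dosing, the forepaws were placed on an elevated wooden bar, and a rat was scored cataleptic if the paws stayed on the bar for 60 s.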

Rattus norvegicus [11] = test: Social interaction of rats was determined after 1 hr of intraperitoneal administration at 10 mg/kg; type: functional
Method in brief: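 Pairs of male Wistar rats (200–275 g) were acclimated to the arena for 8 min on two consecutive days. On day 3, unfamiliar rats (six pairs/group) got drug or vehicle, and 30 or 60 min later they were paired and observed for 5 min. Social interaction time and total activity were compared with controls by one-way ANOVA and Duncan's test.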

Rattus norvegicus [12] = test: Side effect liability of compound at intraperitoneal dose of 20 mg/kg on 13.7 (A9 units)dopamine neurons in the nigrostriatal in rat; type: functional
Method in brief: (§3)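 Male Wistar rats (280–360 g) were dosed ip once daily for 21 days with compound suspended in distilled water plus 1 drop Tween 80; vehicle rats served as controls. Sampling began 2 h after the last dose under chloral hydrate anesthesia (400 mg/kg ip). Spontaneously active A9 and A10 dopamine units were counted per 12 tracks. Groups were compared by one-way ANOVA with Newman–Keuls post hoc.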

Rattus norvegicus [13] = test: Antipsychotic efficacy of compound at intraperitoneal dose of 20 mg/kg on 1.8 (A10 units) dopamine neurons in the mesolimbic region of rat; type: functional; method in brief: as §3
Rattus norvegicus [14] = test: Social interaction of rats was determined after 1 hr of intraperitoneal administration at 0.5 mg/kg; type: functional
Method in brief: (§4)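 Pairs of male Wistar rats (200–275 g) were acclimated to the arena for 8 min on two days. On day 3, unfamiliar pairs were formed, six pairs per group, and dosed with drug or vehicle. Interaction time and total activity were compared by one-way ANOVA with Duncan's test.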

Rattus norvegicus [15] = test: Induction of catalepsy in rats was determined after 1 hr of intraperitoneal administration of the compound; type: functional; details: ip; method in brief: as §1
Rattus norvegicus [16] = test: Antipsychotic efficacy of compound at intraperitoneal dose of 10 mg/kg on 6.1 (A10 units)dopamine neurons in the mesolimbic in rat; type: functional
D(1A) dopamine receptor = D(1A) dopamine receptor (Mus musculus, UniProt Q61616); test: Binding affinity against Dopamine receptor D1 was determined using [3H]SCH-23390 radioligand
[17] = target: Sigma non-opioid intracellular receptor 1 (Homo sapiens, UniProt Q99720); test: Binding affinity against sigma receptor using [3H]-( +)-SKF10,047 radioligand
[18] = target: 5-hydroxytryptamine receptor 2A (Bos taurus, UniProt Q75Z89); test: Binding affinity against 5-hydroxytryptamine 2 receptor was determined using [ [3H]spiperone radioligand
Rattus norvegicus [19] = test: Social interaction of rats was determined after 1 hr of intraperitoneal administration at 1 mg/kg; type: functional; method in brief: as §4
Rattus norvegicus [20] = test: Antipsychotic efficacy of compound at intraperitoneal dose of 5 mg/kg on 6.1 dopamine neurons in the mesolimbic (A10) units in rat; type: functional
Rattus norvegicus [21] = test: Side effect liability of compound at intraperitoneal dose of 5 mg/kg on 16.1 (A9 units)dopamine neurons in the nigrostriatal in rat; type: functional
[22] = target: T1, 5-hydroxytryptamine receptor 1A (Mus musculus, UniProt Q64264); test: Binding affinity against 5-hydroxytryptamine 1A receptor was determined using [3H]-8-OH-DPAT radioligand
T1 sequence (Q64264 whole entry): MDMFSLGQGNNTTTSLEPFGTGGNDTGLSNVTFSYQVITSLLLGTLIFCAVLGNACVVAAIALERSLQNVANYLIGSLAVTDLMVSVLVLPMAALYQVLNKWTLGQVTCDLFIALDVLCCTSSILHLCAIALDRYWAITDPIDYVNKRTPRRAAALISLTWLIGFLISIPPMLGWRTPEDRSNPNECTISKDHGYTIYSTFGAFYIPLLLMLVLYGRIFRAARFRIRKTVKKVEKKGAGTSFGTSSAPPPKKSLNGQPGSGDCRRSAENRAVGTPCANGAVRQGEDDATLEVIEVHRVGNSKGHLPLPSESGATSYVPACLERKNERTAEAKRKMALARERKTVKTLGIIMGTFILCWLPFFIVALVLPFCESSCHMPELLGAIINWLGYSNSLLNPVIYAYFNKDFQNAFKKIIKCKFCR

[23] = target: Muscarinic acetylcholine receptor M3 (Rattus norvegicus, UniProt P08483); test: Binding affinity against Muscarinic acetylcholine receptor using [3H]quinuclidinyl benzilate
[24] = target: Serotonin 2 (5-HT2) receptor (Rattus norvegicus, UniProt P30994+P08909+P14842); test: Affinity for 5-hydroxytryptamine 2 receptor binding sites by its ability to displace [3H]spiperone from rat frontal cortex.
Rattus norvegicus [25] = test: Side effect liability of compound at intraperitoneal dose of 10 mg/kg on 16.1 (A9 units) dopamine neurons in the nigrostriatal in rat; type: functional
Rattus norvegicus [26] = test: Intracranial self stimulation in rat was determined after 1 hr of oral administration of the compound; type: functional

Chain of Muscarinic acetylcholine receptor M3 (P08483 whole entry): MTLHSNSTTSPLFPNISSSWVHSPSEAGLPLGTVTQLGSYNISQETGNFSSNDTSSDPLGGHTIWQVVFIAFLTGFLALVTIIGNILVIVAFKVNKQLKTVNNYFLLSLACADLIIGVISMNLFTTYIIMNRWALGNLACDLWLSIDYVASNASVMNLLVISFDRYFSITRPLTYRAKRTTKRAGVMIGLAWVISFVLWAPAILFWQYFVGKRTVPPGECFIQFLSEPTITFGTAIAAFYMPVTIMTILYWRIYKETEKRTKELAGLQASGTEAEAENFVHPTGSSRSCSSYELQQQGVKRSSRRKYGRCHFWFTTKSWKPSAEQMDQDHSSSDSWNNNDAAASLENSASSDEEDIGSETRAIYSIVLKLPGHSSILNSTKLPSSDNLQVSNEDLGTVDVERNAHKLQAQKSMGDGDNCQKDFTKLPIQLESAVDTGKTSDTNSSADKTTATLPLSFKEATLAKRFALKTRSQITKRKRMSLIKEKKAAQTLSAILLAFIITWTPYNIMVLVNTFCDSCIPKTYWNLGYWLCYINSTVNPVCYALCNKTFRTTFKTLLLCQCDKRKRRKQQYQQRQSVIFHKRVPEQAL
Chain of D(1A) dopamine receptor (Q61616 whole entry): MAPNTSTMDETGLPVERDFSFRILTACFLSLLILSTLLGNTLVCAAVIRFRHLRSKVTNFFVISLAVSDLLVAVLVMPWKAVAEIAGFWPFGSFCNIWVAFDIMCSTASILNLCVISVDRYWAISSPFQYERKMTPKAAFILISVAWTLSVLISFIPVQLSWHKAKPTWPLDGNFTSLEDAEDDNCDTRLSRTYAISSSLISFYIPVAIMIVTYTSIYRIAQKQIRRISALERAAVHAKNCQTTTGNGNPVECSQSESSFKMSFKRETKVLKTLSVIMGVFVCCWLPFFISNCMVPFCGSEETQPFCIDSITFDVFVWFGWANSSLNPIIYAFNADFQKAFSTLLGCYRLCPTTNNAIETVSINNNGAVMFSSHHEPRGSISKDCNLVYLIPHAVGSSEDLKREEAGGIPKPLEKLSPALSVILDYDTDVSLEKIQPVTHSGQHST
Chain of 5-hydroxytryptamine receptor 2A (Q75Z89 whole entry): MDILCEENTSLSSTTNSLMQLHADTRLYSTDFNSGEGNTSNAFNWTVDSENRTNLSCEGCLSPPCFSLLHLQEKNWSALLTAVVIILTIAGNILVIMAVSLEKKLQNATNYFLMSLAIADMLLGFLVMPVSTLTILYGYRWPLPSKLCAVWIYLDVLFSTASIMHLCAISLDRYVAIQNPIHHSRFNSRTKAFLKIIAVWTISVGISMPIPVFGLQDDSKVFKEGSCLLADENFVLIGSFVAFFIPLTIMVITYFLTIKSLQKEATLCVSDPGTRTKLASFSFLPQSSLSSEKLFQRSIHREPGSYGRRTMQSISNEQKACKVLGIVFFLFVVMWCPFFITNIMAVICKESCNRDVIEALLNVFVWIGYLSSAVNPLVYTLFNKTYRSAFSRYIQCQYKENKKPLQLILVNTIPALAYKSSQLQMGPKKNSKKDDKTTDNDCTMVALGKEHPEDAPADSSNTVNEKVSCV
Chain of Sigma non-opioid intracellular receptor 1 (Q99720 whole entry): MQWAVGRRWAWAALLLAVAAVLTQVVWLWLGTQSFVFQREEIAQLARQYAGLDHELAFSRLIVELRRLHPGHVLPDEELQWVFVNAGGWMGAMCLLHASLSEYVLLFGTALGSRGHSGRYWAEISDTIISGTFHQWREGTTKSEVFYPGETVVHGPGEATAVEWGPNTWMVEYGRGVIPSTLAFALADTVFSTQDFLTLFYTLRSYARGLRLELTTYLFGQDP

`O=C(CCCN1CCC(O)(c2ccc(Cl)cc2)CC1)c1ccc(F)cc1` [HALOPERIDOL] gave an ED50 (Rattus norvegicus [1]) of 0.6 mg/kg, an ED50 (Mus musculus) of 0.11 mg/kg and an ED50 (Rattus norvegicus [2]) of 0.65 mg/kg. The ED50 (Rattus norvegicus [3]) was 0.043 mg/kg, the Activity (Rattus norvegicus [4]) was -26% and the ED50 (Rattus norvegicus [5]) was 0.077 mg/kg. For the same molecule, the Change (Rattus norvegicus [6]) was -30%, the Change (Rattus norvegicus [7]) was -35% and the ED50 (Rattus norvegicus [8]) was 0.22 mg/kg. The ED50 (Rattus norvegicus [9]) was 0.29 mg/kg.

`CN1CCN(C2=Nc3cc(Cl)ccc3Nc3ccccc32)CC1` [CLOZAPINE] gave an Activity (Rattus norvegicus [10]) of 0%, an ED50 (Rattus norvegicus [1]) of over 40 mg/kg and an ED50 (Rattus norvegicus [3]) of 11.3 mg/kg. For the same molecule, the Activity (Rattus norvegicus [11]) was 39%, the Change (Rattus norvegicus [12]) was 37% and the ED50 (Rattus norvegicus [5]) was 7.4 mg/kg. The Change (Rattus norvegicus [13]) was -79%, the ED50 (Rattus norvegicus [8]) was 29.3 mg/kg and the ED50 (Rattus norvegicus [9]) was 0.43 mg/kg.

`Cc1nc2n(c(=O)c1CCN1CCC(c3noc4cc(F)ccc34)CC1)CCCC2` [RISPERIDONE] was tested, and the ED50 (Rattus norvegicus [1]) was 3.2 mg/kg, the ED50 (Mus musculus) was 0.062 mg/kg and the ED50 (Rattus norvegicus [3]) was 0.48 mg/kg. The Activity (Rattus norvegicus [14]) was 27%, the ED50 (Rattus norvegicus [15]) was 5.7 mg/kg and the ED50 (Rattus norvegicus [5]) was 0.13 mg/kg. For the same molecule, the ED50 (Rattus norvegicus [8]) was 1.3 mg/kg.

With `COc1cc(C(C)=O)ccc1OCCCN1CCC(c2noc3cc(F)ccc23)CC1` [ILOPERIDONE] the Change (Rattus norvegicus [16]) was -40%, the IC50 (D(1A) dopamine receptor) was 0.75 µM and the IC50 [17] was 0.064 µM. It also gave an ED50 (Rattus norvegicus [1]) of 34.8 mg/kg, an IC50 [18] of 0.009 µM and an ED50 (Mus musculus) of 0.095 mg/kg. It also gave an ED50 (Rattus norvegicus [3]) of 0.7 mg/kg, an Activity (Rattus norvegicus [19]) of 31% and an ED50 (Rattus norvegicus [15]) of 30.7 mg/kg. For the same molecule, the Change (Rattus norvegicus [20]) was -41%, the ED50 (Rattus norvegicus [5]) was 0.15 mg/kg and the Change (Rattus norvegicus [21]) was 81%. The IC50 [22] was 0.21 µM, the IC50 [23] was over 1 µM and the ED50 (Rattus norvegicus [8]) was 5.2 mg/kg. For the same molecule, the IC50 [24] was 0.009 µM, the ED50 (Rattus norvegicus [9]) was 0.07 mg/kg and the Change (Rattus norvegicus [25]) was 45%. It also gave an ED50 (Rattus norvegicus [26]) of 1.03 mg/kg.

Reference: ChEMBL document CHEMBL1128281 (J Med Chem, 1995)
